Results: ChEMBL document CHEMBL2429814 (J Med Chem, 2013)
pEC50, pIC50: −log10 of the molar value.

Columns and labels:
[1] = biological target: Metabotropic glutamate receptor 5 (Rattus norvegicus) (UniProt P31424); assay: Positive allosteric modulation of mGluR5 in rat cortical neurons at 3 uM relative to DHPG
[2] = biological target: T1, Metabotropic glutamate receptor 5 (Rattus norvegicus, UniProt P31424); assay: Positive allosteric modulation of rat mGluR5
[3] = biological target: T2, Metabotropic glutamate receptor 5 (Homo sapiens, UniProt P41594); assay: Positive allosteric modulation of human mGluR5
Target sequence in this assay (P41594 whole entry): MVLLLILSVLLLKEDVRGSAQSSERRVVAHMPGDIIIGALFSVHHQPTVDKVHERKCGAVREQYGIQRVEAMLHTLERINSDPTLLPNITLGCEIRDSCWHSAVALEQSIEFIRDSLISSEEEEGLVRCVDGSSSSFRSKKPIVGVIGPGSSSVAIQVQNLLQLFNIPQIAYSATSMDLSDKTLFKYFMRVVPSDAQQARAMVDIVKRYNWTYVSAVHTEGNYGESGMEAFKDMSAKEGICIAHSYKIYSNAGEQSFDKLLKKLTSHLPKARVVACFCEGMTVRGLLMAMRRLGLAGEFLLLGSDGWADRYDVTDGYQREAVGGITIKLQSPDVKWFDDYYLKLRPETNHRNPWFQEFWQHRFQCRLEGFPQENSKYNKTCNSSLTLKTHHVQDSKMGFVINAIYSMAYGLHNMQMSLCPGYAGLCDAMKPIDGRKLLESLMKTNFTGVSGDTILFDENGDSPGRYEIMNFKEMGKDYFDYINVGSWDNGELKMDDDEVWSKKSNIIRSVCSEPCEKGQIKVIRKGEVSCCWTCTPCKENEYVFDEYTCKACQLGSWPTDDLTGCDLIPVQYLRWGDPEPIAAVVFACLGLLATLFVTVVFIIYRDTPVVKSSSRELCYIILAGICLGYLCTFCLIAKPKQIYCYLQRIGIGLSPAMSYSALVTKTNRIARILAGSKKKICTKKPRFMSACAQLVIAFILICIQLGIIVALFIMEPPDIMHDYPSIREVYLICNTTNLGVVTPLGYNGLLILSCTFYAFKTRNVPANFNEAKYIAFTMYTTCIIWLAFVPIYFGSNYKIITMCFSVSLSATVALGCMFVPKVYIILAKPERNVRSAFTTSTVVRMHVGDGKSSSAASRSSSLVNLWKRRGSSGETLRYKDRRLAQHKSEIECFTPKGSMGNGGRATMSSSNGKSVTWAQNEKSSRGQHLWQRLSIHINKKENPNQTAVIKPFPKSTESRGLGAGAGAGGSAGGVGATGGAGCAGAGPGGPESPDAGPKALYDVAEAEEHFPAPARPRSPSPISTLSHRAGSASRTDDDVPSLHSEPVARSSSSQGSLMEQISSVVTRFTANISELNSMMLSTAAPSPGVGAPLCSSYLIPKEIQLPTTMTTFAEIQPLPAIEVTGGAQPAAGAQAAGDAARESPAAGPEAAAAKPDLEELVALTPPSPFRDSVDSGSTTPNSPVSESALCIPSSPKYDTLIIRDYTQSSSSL

[4] = Fraction unbound in rat plasma by equilibrium dialysis method; format: ADME, cell-free
In short: (§1)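 Plasma protein binding measured by equilibrium dialysis in human or rat plasma; reported as percent unbound.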

[5] = Plasma protein binding in human; format: ADME, cell-free
In short: (§2)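 Fraction unbound measured by equilibrium dialysis in human or rat plasma.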

[6] = Fraction unbound in human plasma by equilibrium dialysis method; format: ADME, cell-free; in short: as §1
[7] = Plasma protein binding in rat; format: ADME, cell-free; in short: as §2
[8] = biological target: T2, Metabotropic glutamate receptor 5; assay: Positive allosteric modulation of mGluR5 (unknown origin) at 10 uM relative to glutamate
In short: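 HEK293 cells stably expressing rat mGlu5 (low receptor expression line) were plated overnight at 37°C/5% CO2 and loaded with Fluo-4AM for 50 min at 37°C in HBSS with 20 mM HEPES and 2.5 mM probenecid, pH 7.4. PAM (10 µM) or vehicle was added, then a glutamate concentration-response curve 140 s later. Read-out was calcium fluorescence, reported as glutamate fold-shift, three independent runs in triplicate.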
Target sequence in this assay (P41594 21-1212 limits assumed): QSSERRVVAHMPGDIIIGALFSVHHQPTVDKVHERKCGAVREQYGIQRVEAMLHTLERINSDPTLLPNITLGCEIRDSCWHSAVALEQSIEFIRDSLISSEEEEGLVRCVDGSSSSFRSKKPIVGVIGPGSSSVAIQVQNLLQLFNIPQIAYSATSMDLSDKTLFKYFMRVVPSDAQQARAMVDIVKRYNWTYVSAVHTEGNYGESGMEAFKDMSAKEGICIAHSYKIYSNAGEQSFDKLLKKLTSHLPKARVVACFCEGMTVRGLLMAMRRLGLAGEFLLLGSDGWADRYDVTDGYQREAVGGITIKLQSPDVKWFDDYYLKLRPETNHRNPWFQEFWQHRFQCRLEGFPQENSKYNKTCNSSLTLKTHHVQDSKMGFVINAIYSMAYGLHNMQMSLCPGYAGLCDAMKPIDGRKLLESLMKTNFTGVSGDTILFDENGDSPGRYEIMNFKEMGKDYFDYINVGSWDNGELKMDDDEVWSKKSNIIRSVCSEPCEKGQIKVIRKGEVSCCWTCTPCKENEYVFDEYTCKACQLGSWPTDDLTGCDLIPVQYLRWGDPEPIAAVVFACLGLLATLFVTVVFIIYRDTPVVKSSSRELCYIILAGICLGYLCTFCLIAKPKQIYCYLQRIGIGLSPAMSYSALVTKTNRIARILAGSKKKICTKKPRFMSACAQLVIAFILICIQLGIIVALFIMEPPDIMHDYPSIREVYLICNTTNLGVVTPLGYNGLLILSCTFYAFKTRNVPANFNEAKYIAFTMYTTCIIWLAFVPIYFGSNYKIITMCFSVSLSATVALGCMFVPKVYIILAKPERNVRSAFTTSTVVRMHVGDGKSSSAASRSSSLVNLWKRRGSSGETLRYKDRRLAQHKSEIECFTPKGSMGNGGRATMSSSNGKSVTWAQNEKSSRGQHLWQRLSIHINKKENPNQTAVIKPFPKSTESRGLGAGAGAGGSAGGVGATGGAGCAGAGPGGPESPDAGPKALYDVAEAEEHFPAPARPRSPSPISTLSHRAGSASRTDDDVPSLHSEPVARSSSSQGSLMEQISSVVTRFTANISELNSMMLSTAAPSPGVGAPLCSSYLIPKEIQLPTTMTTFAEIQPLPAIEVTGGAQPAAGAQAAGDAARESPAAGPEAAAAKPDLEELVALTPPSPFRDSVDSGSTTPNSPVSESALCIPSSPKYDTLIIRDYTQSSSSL

[9] = biological target: Metabotropic glutamate receptor 5 (Rattus norvegicus) (UniProt P31424); assay: Positive allosteric modulation of rat mGluR5 stably expressed in HEK293 cells assessed as increase in intracellular calcium level by Fluo-4AM dye-based fluorescence assay relative to glutamate; format: functional, cell-based
[10] = biological target: Metabotropic glutamate receptor 5 (Rattus norvegicus) (UniProt P31424); assay: Potentiation of rat mGluR5 receptor stably expressed in HEK293 cells assessed as fold shift in glutamate concentration response curve at 10 uM relative to control; format: cell-based
In short: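 HEK293 cells stably expressing rat mGlu5 were loaded with Fluo-4AM. Compound at 10 µM, or vehicle, was added, and a glutamate concentration-response curve followed 140 s later. The fold leftward shift of the glutamate curve was read from calcium fluorescence. Values are means of three independent experiments in triplicate.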

[11] = biological target: T1, Metabotropic glutamate receptor 5; assay: Positive allosteric modulation of rat mGluR5 stably expressed in HEK293 cells assessed as increase in intracellular calcium level by Fluo-4AM dye-based fluorescence assay; format: functional, cell-based; conditions: read-out: EC50
In short: (§3)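 HEK293 cells stably expressing rat mGlu5 (low receptor density line), 15,000 cells/well, grown overnight at 37°C/5% CO2. Loaded with Fluo-4AM for 50 min at 37°C in HBSS with 20 mM HEPES, 2.5 mM probenecid, pH 7.4. Triple add: compound, then EC20 glutamate 140 s later, then EC80 glutamate 60 s later. Calcium fluorescence read over time. Values are means of ≥3 independent experiments run in duplicate or triplicate.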

[12] = biological target: Metabotropic glutamate receptor 5 (Rattus norvegicus) (UniProt P31424); assay: Positive allosteric modulation of mGluR5 in rat cortical neurons at 1 uM relative to DHPG
[13] = biological target: T1, Metabotropic glutamate receptor 5; assay: Agonist activity at rat mGluR5 stably expressed in HEK293 cells assessed as increase in intracellular calcium level by Fluo-4AM dye-based fluorescence assay relative to glutamate; format: cell-based; conditions: read-out: Efficacy
In short: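 HEK293 cells stably expressing rat mGlu5 (low receptor density), 15,000 cells/well, grown overnight, then loaded with Fluo-4AM for 50 min at 37°C in HBSS/20 mM HEPES/2.5 mM probenecid, pH 7.4. Triple-add protocol: compound, then glutamate EC20 140 s later, then EC80 60 s later. Fluorescence read over time. At least three independent runs in duplicate or triplicate; response given as % of glutamate maximum.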

[14] = Agonist activity at rat mGluR5 T780A mutant stably expressed in HEK293 cells assessed as increase in intracellular calcium level at 1 to 100 uM by Fluo-4AM dye-based fluorescence assay; format: cell-based; conditions: hek293, 100 µM
[15] = biological target: T1, Metabotropic glutamate receptor 5; assay: Agonist activity at rat mGluR5 stably expressed in HEK293 cells assessed as increase in intracellular calcium level by Fluo-4AM dye-based fluorescence assay; format: cell-based; conditions: read-out: EC50; in short: as §3
[16] = biological target: T1, Metabotropic glutamate receptor 5; assay: Antagonist activity at rat mGluR5 stably expressed in HEK293 cells assessed as inhibition of glutamate-induced intracellular calcium level by Fluo-4AM dye-based fluorescence assay; format: functional, cell-based
[17] = biological target: Metabotropic glutamate receptor 5 (Rattus norvegicus) (UniProt P31424); assay: Antagonist activity at rat mGluR5 stably expressed in HEK293 cells assessed as inhibition of glutamate-induced intracellular calcium level by Fluo-4AM dye-based fluorescence assay relative to control; format: functional, cell-based; conditions: concentration not given here

Chain of Metabotropic glutamate receptor 5 (Rattus norvegicus) (P31424 21-1203 limits assumed): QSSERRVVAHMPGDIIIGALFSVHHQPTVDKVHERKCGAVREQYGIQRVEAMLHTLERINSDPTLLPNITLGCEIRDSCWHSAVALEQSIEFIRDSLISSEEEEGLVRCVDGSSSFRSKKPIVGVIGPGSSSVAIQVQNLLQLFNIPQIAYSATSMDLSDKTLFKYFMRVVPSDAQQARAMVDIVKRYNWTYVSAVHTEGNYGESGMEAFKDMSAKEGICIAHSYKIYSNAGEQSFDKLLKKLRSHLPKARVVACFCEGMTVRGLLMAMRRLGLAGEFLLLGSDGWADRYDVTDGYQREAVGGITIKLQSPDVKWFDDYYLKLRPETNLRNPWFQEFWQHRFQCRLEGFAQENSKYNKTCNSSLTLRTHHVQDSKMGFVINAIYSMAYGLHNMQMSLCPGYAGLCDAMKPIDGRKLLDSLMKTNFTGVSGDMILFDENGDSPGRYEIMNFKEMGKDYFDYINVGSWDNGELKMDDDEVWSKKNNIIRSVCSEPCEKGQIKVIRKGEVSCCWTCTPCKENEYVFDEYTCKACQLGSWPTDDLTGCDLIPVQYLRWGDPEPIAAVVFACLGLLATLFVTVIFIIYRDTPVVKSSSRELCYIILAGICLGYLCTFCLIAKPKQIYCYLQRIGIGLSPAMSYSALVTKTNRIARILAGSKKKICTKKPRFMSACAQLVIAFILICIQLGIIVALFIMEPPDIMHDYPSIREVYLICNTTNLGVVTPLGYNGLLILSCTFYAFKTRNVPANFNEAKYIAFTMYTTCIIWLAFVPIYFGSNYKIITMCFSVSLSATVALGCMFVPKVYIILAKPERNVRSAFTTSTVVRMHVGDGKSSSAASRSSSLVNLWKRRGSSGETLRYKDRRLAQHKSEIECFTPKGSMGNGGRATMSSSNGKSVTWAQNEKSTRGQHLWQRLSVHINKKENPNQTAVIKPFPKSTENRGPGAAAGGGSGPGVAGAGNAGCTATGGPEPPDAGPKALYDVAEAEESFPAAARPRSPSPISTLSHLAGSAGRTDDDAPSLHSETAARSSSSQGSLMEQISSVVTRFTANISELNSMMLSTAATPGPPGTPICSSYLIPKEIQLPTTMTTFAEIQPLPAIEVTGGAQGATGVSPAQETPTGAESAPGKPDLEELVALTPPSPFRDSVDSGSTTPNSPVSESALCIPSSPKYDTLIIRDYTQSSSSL
T1 sequence (P31424 whole entry): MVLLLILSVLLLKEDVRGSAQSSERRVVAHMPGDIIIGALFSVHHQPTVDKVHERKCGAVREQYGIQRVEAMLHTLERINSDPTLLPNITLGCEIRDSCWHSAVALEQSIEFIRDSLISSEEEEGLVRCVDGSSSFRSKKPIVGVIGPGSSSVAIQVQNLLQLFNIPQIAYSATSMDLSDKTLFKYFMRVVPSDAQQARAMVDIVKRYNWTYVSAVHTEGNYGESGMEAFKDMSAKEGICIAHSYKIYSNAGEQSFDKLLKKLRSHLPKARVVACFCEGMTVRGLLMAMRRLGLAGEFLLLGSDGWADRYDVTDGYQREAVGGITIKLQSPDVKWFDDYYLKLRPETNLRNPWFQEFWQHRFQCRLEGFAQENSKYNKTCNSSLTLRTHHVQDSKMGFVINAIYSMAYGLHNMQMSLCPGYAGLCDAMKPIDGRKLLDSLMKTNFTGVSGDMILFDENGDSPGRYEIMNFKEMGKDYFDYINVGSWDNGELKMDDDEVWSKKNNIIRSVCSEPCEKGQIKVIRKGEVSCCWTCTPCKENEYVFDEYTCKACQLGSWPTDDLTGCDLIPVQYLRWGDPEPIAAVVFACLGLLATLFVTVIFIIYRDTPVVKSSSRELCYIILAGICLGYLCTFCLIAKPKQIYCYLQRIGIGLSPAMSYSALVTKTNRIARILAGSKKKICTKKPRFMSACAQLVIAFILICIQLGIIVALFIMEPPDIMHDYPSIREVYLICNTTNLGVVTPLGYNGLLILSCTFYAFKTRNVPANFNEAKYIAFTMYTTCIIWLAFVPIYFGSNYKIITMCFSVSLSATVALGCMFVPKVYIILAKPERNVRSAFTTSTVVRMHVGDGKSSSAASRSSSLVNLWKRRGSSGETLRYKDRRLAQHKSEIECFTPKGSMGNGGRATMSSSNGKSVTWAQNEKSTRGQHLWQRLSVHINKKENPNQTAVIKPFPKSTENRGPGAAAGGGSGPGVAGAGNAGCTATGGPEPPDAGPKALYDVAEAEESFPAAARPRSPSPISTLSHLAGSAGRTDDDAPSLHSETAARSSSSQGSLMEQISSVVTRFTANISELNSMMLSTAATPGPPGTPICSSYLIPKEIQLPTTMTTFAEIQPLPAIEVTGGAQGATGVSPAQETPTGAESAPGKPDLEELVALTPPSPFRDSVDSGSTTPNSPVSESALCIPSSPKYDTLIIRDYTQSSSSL

Structure (SMILES)	Efficacy [9]	fold change (FC) [10]	pEC50 [11]	Emax [13]	pEC50 [15]	also measured
CC(C)(C)c1nnc2n1CC[C@H](c1nc(-c3ccc(F)cc3)no1)C2						fold change (FC) [1]: 2.8; pEC50 [2]: 7.38; pEC50 [3]: 7.28
O=C(NC1CCC1)c1ccc(C#Cc2cccc(F)c2)cn1						pEC50 [2]: 8.40; fraction unbound [4]: < 0.01; fraction unbound ([5]; read-out: PPB): < 0.01; fraction unbound [6]: < 0.01; fraction unbound ([7]; read-out: PPB): < 0.01
O=C1c2ccc(F)cc2CCC2CC[C@@H](c3noc(-c4ccc(F)cn4)n3)CN12 (stereo partly specified)						fold change (FC) [8]: 6
O=C(c1ccc(C#Cc2cccc(F)c2)nc1)N1CCC(O)CC1						pEC50 [2]: 6.70
CC(C)[C@@H](C)NC(=O)c1ccc(C#Cc2ccccn2)cn1	58.5%	1.3	7.10			
Cc1nc(C#Cc2ccc(C(=O)N[C@H](C)C(C)(C)O)nc2)cs1	66.6%	1.6	7.23			
C[C@@H](NC(=O)c1cnc(C#Cc2cccc(F)c2)nc1)C(C)(C)O	68.7%	4	6.91			
CC(C)NC(=O)c1ccc(C#Cc2ccncc2)cn1						fold change (FC) [12]: 2; pEC50 [2]: 7.62; pEC50 [3]: 7.48
CC(C)(O)CCNC(=O)c1ccc(C#Cc2cccc(F)c2)cn1	61.9%	5.3	6.87			
Cc1cc(C#Cc2cccc(F)c2)cnc1C(=O)N[C@H](C)C(C)(C)O	66.4%	2.3	6.98			
C[C@@H]1CC[C@H](c2noc(-c3ccc(F)cn3)n2)CN1C(=O)c1ccccc1						fold change (FC) [8]: 11
C[C@@H](NC(=O)c1ccc(C#Cc2cccc(F)c2)cn1)C(C)(C)O	63.5%		8.31	37.1%	6.04	pEC50 [2]: 8.82; Activity [14]: Not Active; fraction unbound [5]: 0.027; fraction unbound [7]: 0.028
C[C@@H](NC(=O)c1ccc(C#Cc2cccc(F)c2)cn1)C(F)(F)F	52.1%	1.5	7.68			
O=C(NCC1CC1)c1ccc(C#Cc2cccc(F)c2)cn1	61.4%	1.6	7.44			
O=C(N[C@H]1C[C@H](O)C1)c1ccc(C#Cc2cccc(F)c2)cn1						pEC50 [2]: 7.77
CC1(CNC(=O)c2ccc(C#Cc3cccc(F)c3)cn2)COC1	60.4%	3.3	7.97			
C[C@@H](NC(=O)c1ncc(C#Cc2cccc(F)c2)cn1)C(C)(C)O	64.1%		7.32	19.2%	5.38	

Structure (SMILES)	Efficacy [9]	fold change (FC) [10]	pEC50 [11]	Emax [13]	pEC50 [15]	also measured
C[C@@H](NC(=O)c1ccc(C#Cc2ccccc2)cn1)C(C)(C)O	60.9%		8.39	43.2%	6.06	
CCCNC(=O)c1ccc(C#Cc2cccc(F)c2)cn1	65.9%		7.46	8.3%	5.52	
C[C@@H](NC(=O)c1ccc(C#Cc2ccc(F)cc2)cn1)C(C)(C)O	66.2%		7.91	38.4%	5.82	
C[C@@H](NC(=O)c1ccc(C#Cc2ccc(F)cn2)cn1)C(C)(C)O	64.6%		7.55	13.5%	5.77	
C[C@@H](NC(=O)c1ccc(C#Cc2cc(F)ccn2)cn1)C(C)(C)O	66.2%		7.44	33%	5.40	
C[C@@H](NC(=O)c1ccc(C#Cc2cccc(F)c2)cn1)C(C)(C)C	66%		7.75	31.2%	5.56	
C[C@@H](NC(=O)c1cnc(C#Cc2cccc(F)c2)cn1)C(C)(C)O	64.4%		7.90	17.2%	5.52	
Cc1nc(C#Cc2cccc(F)c2)ccc1C(=O)N[C@H](C)C(C)(C)O	64.9%		7.77	9.2%	5.96	
CC(C)CNC(=O)c1ccc(C#Cc2cccc(F)c2)cn1	58.2%	1.9	7.54			
CC1(NC(=O)c2ccc(C#Cc3ccccn3)cn2)COC1						pIC50 [16]: 6.14; inhibition [17]: 16.7%
C[C@@H](NC(=O)c1ccc(C#CC2CCCC2)cn1)C(C)(C)O	63.7%		7.03	14.8%	5.01	
C[C@H](NC(=O)c1ccc(C#Cc2cccc(F)c2)cn1)C(F)(F)F	60.8%		7.66	21.4%	5.86	
Cc1ccccc1C#Cc1ccc(C(=O)N[C@H](C)C(C)(C)O)nc1	59.9%		6.66	24.1%	4.91	
CC(C)(C)CNC(=O)c1ccc(C#Cc2cccc(F)c2)cn1	63.9%		7.78	9.5%	5.59	
C[C@@H](NC(=O)c1ccc(C#Cc2ccccn2)cn1)C(C)(C)F	54.9%	1.5	7.65			
C[C@@H](NC(=O)c1ccc(C#Cc2ccncc2)cn1)C(C)(C)O	66.6%		7.37	22.4%	5.33	
